Published values pooled from the literature.
Compare with care: the assays were run in different laboratories.
MAP2K6: Dual specificity mitogen-activated protein kinase kinase 6 (MAP2K6, Homo sapiens, UniProt P52564)

The remaining binding of `COc1ncccc1-c1cnn2ccc(N3CCN(C(=O)OC(C)C)CC3)nc12` is reported as 56% (MAP2K6; binding, competition with immobilised ligand; 1 µM).
For `Cn1cc(-c2cccc(N3CCc4c(sc5c4CC(C)(C)C5)C3=O)c2CO)cc(Nc2ccncn2)c1=O`, the inhibition was -4% (Dual specificity mitogen-activated protein kinase kinase 6 (MAP2K6, Homo sapiens, UniProt P52564, S207E/T211E); enzyme activity, inhibitor; 1 µM).
`Cn1cncc1[C@](O)(COc1ccc(C#N)cc1-c1ccc(OC(F)(F)F)cc1)c1ccc(C#N)cc1` gave a remaining binding of 76% (MAP2K6; cell-free assay, competition with immobilised ligand; 1 µM).
`Cc1nn(C)cc1-c1nc2c(N3CCN(Cc4ccc(Cl)cc4)CC3)c(Cl)cnc2[nH]1` has a remaining binding of 73% (MAP2K6; binding, competition with immobilised ligand; 1 µM).
`O=c1[nH]c2ccccc2n1C1CCN(Cc2ccc(-c3[nH]c4cc5ncnc5cc4nc3-c3ccccc3)cc2)CC1` has a remaining signal of 101% (MAP2K6; cell-free assay; 0.5 µM).
With `Nc1ncc(-c2nc(N3CCOCC3)nc(N3CCOCC3)n2)c(C(F)F)n1` the remaining binding was 92% (MAP2K6; binding, competition with immobilised ligand; 10 µM).
The remaining activity of `CC(C)(C)c1cc(C=C(C#N)C#N)cc(Br)c1O` is reported as 107% (MAP2K6; enzyme activity, inhibitor; 0.5 µM).
For `N#CC1(c2ccccn2)CCN(Cc2cc(C(=O)O)c(=O)n3ccccc23)CC1`, the remaining binding was 99% (MAP2K6; cell-free assay, competition with immobilised ligand; 1 µM).
`Cn1cc(-c2cc(F)cc(N3CCn4c(cc5c4CCCC5)C3=O)c2CO)cc(Nc2ccc(N3CCN(C4COC4)CC3)cn2)c1=O` has an inhibition of 4% (MAP2K6; enzyme activity, inhibitor; 0.1 µM).
